Data reported in ChEMBL document CHEMBL1124344, “5-Piperazinylalkyl-2(3H)-oxazolones with neuroleptic activity” (J Med Chem, 1989).

Columns and labels:
[1] = test system: Canis familiaris; assay: Antagonistic activity against apomorphine-induced emesis, after 5 hour of peroral administration in dogs; format: functional; details: Canis lupus familiaris, po
How it was run: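 Male and female dogs pretreated orally, then challenged with apomorphine 0.3 mg/kg sc. Complete protection from vomiting for 30 min after apomorphine is the criterion. ED50 is the dose protecting 50% of dogs, per Janssen's method.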

[2] = test system: Mus musculus; assay: Activity of inclined screen in mouse, after 1 hour of peroral administration in mouse; format: functional; details: po
How it was run: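 Male mice dosed orally (arabic gum suspension, 10 mL/kg, fasted overnight) 1 or 5 h before testing. Placed for 1 h on a wire screen bent at 60° to the horizontal. Ataxic or miorelaxed mice slide off. ED50 is the dose at which 50% of mice fall, by probit analysis. Ten animals per dose, with vehicle controls.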

[3] = test system: Mus musculus; assay: Antagonistic activity against amphetamine-induced Hypermobility in mouse by administering perorally; format: functional; details: po
How it was run: (§1)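 Male mice in groups of five, fasted overnight, given oral drug in arabic gum suspension (10 mL/kg) 1 or 5 h ahead. Amphetamine 4 mg/kg ip given 30 min after drug. Ten minutes later locomotion is recorded for 15 min in a photocell actophotometer. ED50 is 50% reduction versus control hypermotility, by probit analysis. Parenthetical entries give the maximal dose and percent activity.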

[4] = test system: Mus musculus; assay: Antagonistic activity against amphetamine-induced hypermotility, after 1 hour of peroral administration in mouse; format: functional; details: po; how it was run: as §1
[5] = test system: Mus musculus; assay: Antagonistic activity against amphetamine-induced hypermotility, after 5 hour of peroral administration in mouse; format: functional; details: po; how it was run: as §1
[6] = test system: Mus musculus; assay: Anticonvulsant activity against tryptamine-induced convulsions, after 1 hour of peroral administration in mouse; format: functional; details: po
How it was run: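 Compounds were dosed as bases suspended in arabic gum at 10 mL/kg orally, after an overnight fast, with vehicle controls. Protection meant no bilateral forepaw clonic seizures or head twitches (tryptamine), or no tonic hind-limb extension (the other two). ED50 is the dose protecting 50%, by probit analysis.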

[7] = test system: Mus musculus; assay: Inhibition against apomorphine-induced climbing, after 5 hour of peroral administration in mouse; format: functional; details: po
How it was run: (§2)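 Mice were dosed orally (gum arabic suspension, 10 mL/kg, fasted), then given apomorphine 1 mg/kg sc and placed in cylindrical cages with vertical metal bars. Climbing was scored 0 for four paws on the floor, 1 for forefeet on the wall, 2 for four paws on the wall. ED50 is the dose halving the control score.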

[8] = test system: Mus musculus; assay: Inhibition of spontaneous motor activity in mouse, by administering perorally; format: functional; details: po
How it was run: (§3)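 Mice fasted overnight, then dosed orally with compound (weighed as base) suspended in arabic gum, 10 mL/kg, with vehicle controls; 1 h pretreatment for screening tests, 1 or 5 h for others. Groups of five; locomotor activity counted 10 min in photocell activity cage, at least two groups per dose. ED50 = dose giving 50% inhibition versus controls, by probit analysis.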

[9] = test system: Mus musculus; assay: Inhibition against apomorphine-induced climbing, after 1 hour of peroral administration in mouse; format: functional; details: po; how it was run: as §2
[10] = test system: Mus musculus; assay: Contractile activity in skeletal muscles, after 1 hour of peroral administration in mouse; format: functional; details: Muscle tissue, po
How it was run: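 Male mice were placed for 1 h on a 60° inclined wire screen just after dosing and 4 h later. In a second test, trained mice hung by the forepaws from a horizontal 1.8 mm wire 15 cm up; normal mice touch it with a hind paw within 2 s and stay ≥1 min. ED50 is the dose making 50% fall. Dosing was oral in gum arabic suspension at 10 mL/kg after an overnight fast.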

[11] = test system: Mus musculus; assay: Suppression of aggressive behavior, after 5 hour of peroral administration in mouse; format: functional; details: po
How it was run: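 Male mice made aggressive by isolation in individual black cages for about 1 month plus weekly testosterone cyclopentylpropionate 250 mg/kg sc; pairs preselected for attack on a nonisolated male within 15 min. Oral dosing (arabic gum, 10 mL/kg) 1 or 5 h before test, overnight fast. ED50 = dose suppressing aggression in 50% of animals, probit analysis.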

[12] = test system: Mus musculus; assay: Potentiation against pentobarbital-induced sleeping, after 1 hour of peroral administration in mouse; format: functional; details: po
How it was run: (§4)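 Female mice fasted overnight, dosed orally 1 or 5 h beforehand as arabic gum suspension, 10 mL/kg, with vehicle controls. Subhypnotic pentobarbital 10 mg/kg iv; 3 min later placed on back, effect scored as complete loss of righting reflex for at least 15 s. ED50 = dose producing this in 50% of mice, probit analysis.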

[13] = Lethal dose in mice (LD50) following i.p. dosing; format: toxicity, organism-based; details: mouse, in vivo, ip
How it was run: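 Acute toxicity tested in mice by the intraperitoneal route. LD50 is the dose killing 50% of treated mice, computed by Finney probit analysis; values are approximate.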

[14] = test system: Rattus norvegicus; assay: Activity to evoke catalepsy, after 1 hour of peroral administration in rats; format: functional; details: po
How it was run: (§5)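 Rats fasted overnight and given oral doses in arabic gum suspension (10 mL/kg), 1 h before screening or 1 and 5 h before profile testing. Forelegs placed on a horizontal bar 7 cm high, three times at 5-min intervals. Immobility of at least 15 s counts as catalepsy. ED50 is the dose giving catalepsy in 50% of rats, by probit analysis. Parenthetical entries give the maximal dose and percent activity.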

[15] = test system: Rattus norvegicus; assay: Activity to evoke catalepsy, after 5 hour of peroral administration in rats; format: functional; details: po; how it was run: as §5
[16] = test system: Rattus norvegicus; assay: Antagonistic activity against amphetamine-induced stereotypy, after 1 hour of peroral administration in rats; format: functional; details: po
How it was run: (§6)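 Male rats dosed orally (arabic gum suspension, 10 mL/kg, fasted overnight) 1 or 5 h beforehand. Amphetamine 7.5 mg/kg iv, with stereotyped movements scored as present or absent 1 h later. ED50 is the dose inhibiting stereotypy in 50% of rats, by probit analysis. Parenthetical entries give the maximal dose and percent activity.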

[17] = test system: Rattus norvegicus; assay: Antagonistic activity against amphetamine-induced stereotypy, after 5 hour of peroral administration in rats; format: functional; details: po; how it was run: as §6
[18] = test system: Rattus norvegicus; assay: Antagonistic activity against apomorphine-induced stereotypy, after 1 hour of peroral administration in rats; format: functional; details: po
How it was run: (§7)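 Male rats fasted overnight and given oral doses in arabic gum suspension (10 mL/kg) 1 h, or 1 and 5 h, before challenge. Apomorphine 3 mg/kg iv, with stereotypy observed 20 min later. ED50 is the dose inhibiting stereotypy in 50% of rats, per Janssen's method. Parenthetical entries give the maximal dose and percent activity.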

[19] = test system: Rattus norvegicus; assay: Inhibition against conditioned avoidance response, after 1 hour of peroral administration in rats; format: functional; details: po
How it was run: (§8)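 Male rats were trained in a shuttle box to avoid grid-floor shock by crossing compartments during a warning period. Dosing was oral as a gum arabic suspension at 10 mL/kg after an overnight fast. Percent inhibition was computed against a pretraining test. ED50 is the dose giving 50% inhibition.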

[20] = test system: Rattus norvegicus; assay: Inhibition against conditioned avoidance response, after 5 hour of peroral administration in rats; format: functional; details: po; how it was run: as §8
[21] = test system: Mus musculus; assay: Potentiation against pentobarbital-induced sleeping, after 5 hour of peroral administration in mouse; format: functional; details: po; how it was run: as §4
[22] = species on record: Rattus norvegicus; assay: Body weight gain, after 2 hour period of conditioned feeding in rats; format: functional
How it was run: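 Female rats (250–280 g) were kept singly on a 22-h food deprivation schedule, with pellets 10–12 a.m. and water always available. After 30–40 days of training they were dosed 1 h before the 2-h feeding and weighed before and after it. Weight gain was expressed as a percentage of the two preceding control days. ED50 is the dose giving 50% reduction.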

[23] = test system: Rattus norvegicus; assay: Antagonistic activity against apomorphine-induced stereotypy, after 5 hour of peroral administration in rats; format: functional; details: po; how it was run: as §7
[24] = test system: Mus musculus; assay: Inhibition of spontaneous motor activity, after 1 hour of peroral administration in mouse; format: functional; details: po; how it was run: as §3
[25] = test system: Mus musculus; assay: Inhibition of spontaneous motor activity, after 5 hour of peroral administration in mouse; format: functional; details: po; how it was run: as §3

Structure (SMILES)	ED50 [1] [mg/kg]	ED50 [2] [mg/kg]	ED50 [3] [mg/kg]	ED50 [4] [mg/kg]	ED50 [5] [mg/kg]	ED50 [6] [mg/kg]	ED50 [7] [mg/kg]	ED50 [8] [mg/kg]	ED50 [9] [mg/kg]	ED50 [10] [mg/kg]	ED50 [11] [mg/kg]	ED50 [12] [mg/kg]	ED50 [14] [mg/kg]	ED50 [16] [mg/kg]	ED50 [17] [mg/kg]	ED50 [18] [mg/kg]	ED50 [19] [mg/kg]	ED50 [20] [mg/kg]	ED50 [22] [mg/kg]	ED50 [23] [mg/kg]	other results
COc1ccccc1N1CCN(CCCC(=O)c2ccc(F)cc2)CC1 [FLUANISONE]	8.6	49	16.4	16.4	18	12.5	15	7.7	5	20	20.1	20.7	18	17.8	50	63.2	25	50			LD50 [13]: 180 mg/kg; ED50 [15]: 13.9 mg/kg
CN(C)CCCN1c2ccccc2Sc2ccc(Cl)cc21 [CHLORPROMAZINE]		5.4		4.1	2.4	3.4	2.2		2	36.5	3.1	3.2	10.3	19.4	13.6	28.9	6.8	10.3	6	41.6	ED50 [21]: 3.3 mg/kg
COc1ccccc1N1CCN(CCc2oc(=O)[nH]c2-c2ccc(F)cc2)CC1 [ZOLOPERONE]	1.5	91	4	4	15	9.8	4	4.6	0.42		4.7	41.1	55.6	5.3	12.4	10.4	3.5	11.6	7.1	60.7	ED50 [24]: 4.6 mg/kg; ED50 [25]: 20.3 mg/kg; ED50 [21]: 37.3 mg/kg; LD50 [13]: > 2000 mg/kg; ED50 [15]: 21.5 mg/kg
O=c1[nH]c(-c2ccc(F)cc2)c(CCN2CCN(c3cc(Cl)cc(Cl)c3)CC2)o1 [LODIPERONE]	2.5		1.5	1.5	1.9		0.21	2.7	0.37	200	8.5			13.5	4.2			6.4	2.2	106	ED50 [24]: 2.7 mg/kg; ED50 [25]: 2.5 mg/kg; LD50 [13]: > 2000 mg/kg; ED50 [15]: 24.3 mg/kg
O=C(CCCN1CCC(O)(c2ccc(Cl)cc2)CC1)c1ccc(F)cc1 [HALOPERIDOL]		6.8		0.12	0.28	1.1	0.045		0.12		0.29	7	15.4	0.27	0.39	1.1	0.23	0.32	0.3	1.8	ED50 [24]: 0.16 mg/kg; ED50 [25]: 0.35 mg/kg; ED50 [21]: 3.1 mg/kg
